Most compounds without a hit are left out; they make up all but 2% or so of the library.
MBD2 DNA inh – inhibitors of MBD2 binding to methylated DNA, primary screen, biochemical, TR-FRET, DNA-binding domain, human. Methyl-CpG-binding domain protein 2 (Homo sapiens), Q9UBB5. MBD2 binding to methylated oligonucleotide. inhibition, % at 4.4 µM. 0.31% of 370,000 active; in the data active means inhibition above about 13%
TCR CD3 inh – inhibitors of human TCR-CD3 interaction, primary screen, biochemical, fluorescence, TAMRA-labeled TCR probe; inhibition, % at 9.4 µM; 0.37% of 360,000 active; T-cell receptor (TCR); in the data active means inhibition above about 19%;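 further: recombinant mutant TCR 2C K166C tagged with TAMRA read by polarization; 0% = receptor in buffer alone and 100% = receptor with positive control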
UHRF1 MBD2 ctr – UHRF1 methylated DNA binding inhibitors, primary screen, counter-screen for MBD2 inhibitor project, biochemical, TR-FRET, human UHRF1, single concentration; E3 ubiquitin-protein ligase UHRF1 (Homo sapiens), Q96T88; UHRF1 binding to methylated oligo; inhibition, % at 4.4 µM; 0.75% of 370,000 active; AID 687016, 2013; in the data active means inhibition above about 21%;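 further: UHRF1 SRA domain binding a hemimethylated CpG hairpin DNA probe; 0% = median of test compound wells and 100% = reference inhibitor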
ASAP1 GAP inh – inhibitors of human ASAP1 ArfGAP activity, primary screen, biochemical, fluorescence polarization. ASAP1-stimulated ARF1 GTP hydrolysis, GDP FP detection. 0.19% of 360,000 active. inhibition, % at 16.5 µM; in the data active means inhibition above about 25%;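 further: 0% = vehicle with enzyme and substrate and 100% = no enzyme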
Target sequence (Q9ULH1 325-724 limits assumed): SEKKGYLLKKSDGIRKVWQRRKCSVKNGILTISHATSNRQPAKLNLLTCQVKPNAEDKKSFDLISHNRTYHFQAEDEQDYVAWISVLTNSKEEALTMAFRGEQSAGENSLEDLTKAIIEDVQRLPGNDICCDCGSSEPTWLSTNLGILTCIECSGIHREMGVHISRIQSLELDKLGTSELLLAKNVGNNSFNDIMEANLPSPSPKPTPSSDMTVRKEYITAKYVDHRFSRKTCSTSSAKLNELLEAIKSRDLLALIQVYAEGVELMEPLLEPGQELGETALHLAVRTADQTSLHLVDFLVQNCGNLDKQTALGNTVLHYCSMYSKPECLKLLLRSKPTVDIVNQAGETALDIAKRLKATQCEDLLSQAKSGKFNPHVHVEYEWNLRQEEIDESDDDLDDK
ARFGAP1 inhibitor – inhibitors of rat ARFGAP1 GAP activity, primary screen, biochemical, fluorescence polarization, GDP tracer | inhibition, % at 16.5 µM | ADP-ribosylation factor GTPase-activating protein 1 (Rattus norvegicus), Q62848 | 0.26% of 360,000 active | Arfgap1-stimulated ARF1 GTP hydrolysis, GDP FP detection;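 active means inhibition above a per-plate limit, mean inhibition of low control wells plus 3 SD, cut at about 25% in these data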;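 further: 0% = DMSO wells with enzyme and 100% = wells lacking Arfgap1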
Target sequence (Q62848 1-136 limits assumed): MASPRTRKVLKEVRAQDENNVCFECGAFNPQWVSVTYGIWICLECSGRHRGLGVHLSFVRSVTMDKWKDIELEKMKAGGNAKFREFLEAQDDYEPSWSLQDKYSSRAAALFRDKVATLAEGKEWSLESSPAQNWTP
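material = rat Arfgap1 catalytic domain, aa 1-136 | also added = human ARF1(Δ1-17)-GTP substrate | compound dosing = one concentration, 16.5 µM, DMSO 1.26% | times = GTP hydrolysis reaction 2 h at 25 °C | measured by = FP, GDP Alexa 633 tracer displaced from anti-GDP antibody, 620/688 nm | evaluation = percent inhibition of Arfgap1-stimulated GTP hydrolysis | replication = single well per compound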
LEDGF integ inh – blockers of LEDGF/p75-dependent integrase strand transfer – biochemical, TR-FRET, high throughput, primary screen; 0.64% of 370,000 active; inhibition, % at 3.7 µM; AID 743269, 2014; TR-FRET IN-LEDGF/p75 DNA integration, Eu/Cy5; HIV-1 integrase (with human LEDGF/p75);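 active means inhibition above the screen-wide mean plus 3 SD, cut at about 13% in these data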;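 further: signal is the Cy5 over europium emission ratio at 671 and 618 nm; 0% = plate median of compound wells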
Starred values were filed as active, the others as inactive; nt = no result shown.

SMILES	MBD2 DNA inh	TCR CD3 inh	UHRF1 MBD2 ctr	ASAP1 GAP inh	ARFGAP1 inhibitor	LEDGF integ inh
C[C@H]1CN([C@@H](C)CO)S(=O)(=O)c2ccc(Br)cc2O[C@H]1CN(C)C(=O)c1cccnc1	3	3	24*	0	0	-2
CN(C(=O)c1ccc(Cl)cc1)C1CCS(=O)(=O)C1 (configuration not stated)	-2	-9	0	1	0	1
Cc1cc(C)n2nc(CC(=O)NCc3ccc(F)cc3)nc2n1	2	7	99*	7	5	-1
Cc1nn(-c2ccccc2)c(C)c1C(=O)Oc1ccccc1	1	10	32*	5	0	0
O=S1(=O)C[C@H](N2CCCC2)[C@@H](COCc2ccccc2)N1	1	-7	1	-4	-9	-6
CCCCNC(=O)C[C@H]1C[C@@]2(C(=O)OC)C(=C[C@H](C3CCCC3)O[C@@H]2C)N(Cc2ccco2)C1=O	-8	nt	-1	nt	nt	5
CCCN(C)C[C@H]1Oc2cc(C#Cc3ccc(F)cc3)ccc2S(=O)(=O)N([C@H](C)CO)C[C@@H]1C	14*	-2	22*	-2	-1	-5
Cc1cc(C)cc(NC(=O)COC(=O)CC2CCCC2)c1	0	7	32*	13	-2	2
CC(C)C[C@@H](CNCC(=O)[C@H](Cc1ccccc1)NC(=O)c1[nH]cnc1C(=O)N[C@@H](C)CN)NC(=O)c1nc[nH]c1C(=O)N[C@@H](C)C(=O)O	9	-7	23*	2	-1	-3
CN(C(=O)c1cccc(NC(=O)Cc2cccc(NC(=O)C3CCCN(C(=O)CCc4ccccc4)C3)c2)c1)C1CCC1 (configuration not stated)	-5	-4	-2	-7	-3	1
CC(C)CN1C(=O)N2Cc3ccccc3C2CS1(=O)=O (configuration not stated)	2	nt	-1	nt	nt	2
O=C(Nc1ccc(Cc2ccncc2)cc1)c1cccc([N+](=O)[O-])c1	-4	5	0	8	-8	4
CN(C)/C=N/S(=O)(=O)c1cccn1-c1ncc(C(F)(F)F)cc1Cl	-6	5	-1	-2	-6	0
CCCCNC(=O)C[C@H]1C[C@@]2(C(=O)OC)C(=C[C@H](C(C)C)O[C@@H]2C2CC2)N(Cc2ccccc2)C1=O	4	0	24*	1	7	-2
O=C(COc1ccc([N+](=O)[O-])cc1)Nc1cc(S(=O)(=O)N2CCCCC2)ccc1N1CCCCC1	10	4	22*	-2	8	5
CN(C(=S)NC(=O)C12CC3CC(CC(C3)C1)C2)c1ccc(O)cc1	-9	17	6	1	-2	15*
Cc1cc(C)n2nc(SCCC(=O)NCc3ccccc3)nc2n1	3	1	36*	-1	4	-8
O=C1NC(=O)C(CC(=O)N(Cc2cccs2)C2(C(=O)NC3CCCC3)CCCCC2)N1 (configuration not stated)	5	-5	23*	-7	3	3
CCOC(=O)c1sc2nc(C)nc(NCCc3ccccn3)c2c1C	-6	2	69*	3	-2	3
CCN(C(=O)C(C)N1C(=O)/C(=C/c2ccco2)SC1=S)C1CCS(=O)(=O)C1 (configuration not stated)	-2	2	31*	-7	-13	49*
COc1ccc(NC(=O)c2ccc(NC(=O)CN(C)CC(=O)Nc3c(C)cccc3C)cc2)cc1	0	5	22*	4	-13	1
CC1(c2nnnn2-c2ccc3ccccc3c2)CSCC(=O)N1C1CC1 (configuration not stated)	-1	nt	-2	nt	nt	0
Cn1c(NC(=O)/C=C\c2ccccc2)cc(=O)n(C)c1=O	0	-6	26*	2	9	0
COc1ccc(Cn2c(NC(=O)c3ccccc3)nc(Cc3ccccc3)c2-c2ccccc2)c(OC)c1	2	nt	-2	nt	nt	9
COC(=O)C1CN(Cc2cn(Cc3ccc(F)cc3)nn2)CCS(=O)(=O)N1Cc1ccc(C)cc1 (configuration not stated)	-2	nt	0	nt	nt	-3
SMILES	MBD2 DNA inh	TCR CD3 inh	UHRF1 MBD2 ctr	ASAP1 GAP inh	ARFGAP1 inhibitor	LEDGF integ inh
CC(=O)NC(CC(=O)N(Cc1ccccc1)c1cccc(C)c1)c1ccccc1 (configuration not stated)	-4	5	0	2	4	2
Cc1ccc(CNC(=O)CN2C(C)CCCC2C)cc1 (configuration not stated)	-2	3	49*	4	-5	4
CN1CCN(c2nc(-c3ccc(C(C)(C)C)cc3)nc3ccccc23)CC1	9	1	22*	6	9	1
Cc1ccc(S(=O)(=O)N2C[C@]3(O)C[C@@H]4C(=O)N(c5ccccc5)C(=O)[C@@H]4C[C@]3(OC(=O)NCc3ccccc3)C2)cc1	9	4	23*	-8	4	1
CCOCCCNC(=O)c1cc(Cl)c(NC(=O)C2=C(C)OCCS2)cc1OC	-1	4	-3	-17	-4	9
O=C(OCc1ccc(F)cc1)c1ccc2ccccc2n1	-5	2	1	3	3	1
Cc1ccccc1N1CCN(CCCCN2C(=O)C3CCCN3C2=O)CC1 (configuration not stated)	0	8	-5	-12	2	-1
O=C1CCCC/C1=C/Nc1cccc(C(F)(F)F)c1	7	6	24*	1	20	2
O=C(C(=O)N1CCN(C(=O)Cc2ccccc2)CC1)c1cccc(C(F)(F)F)c1	-6	9	58*	1	-8	2
CCOC(=O)N1CCC2(CC1)NCCc1c2[nH]c2ccccc12	-3	5	25*	-11	4	0
CC(C)CCn1c(COc2ccccc2)n[nH]c1=S	0	3	21*	-6	0	-2
C=CC[C@@H]1NN2C(=O)[C@@H](CCc3ccccc3)[C@@H]3c4ccccc4C=NN3[C@@H]2c2ccccc21	5	nt	83*	nt	nt	2

Assay outcomes: PubChem, The Scripps Research Institute Molecular Screening Center
